Measurements published in ChEMBL document CHEMBL4024754, “Development of Potent, Protease-Resistant Agonists of the Parathyroid Hormone Receptor with Broad β Residue Distribution” (J Med Chem, 2017).
Calls of active or inactive are those of the source. No cut-off for these calls is given here. Numbered stars: 1 amine (or outer) side, 2 acyl side, 3 side chain; on linkers, the order of the positions; unused ones are H or OH. Square brackets hold non-standard residues; d marks the D form. Peptide text beside a SMILES is read from it. * marks the point of attachment. NH(1S,2S-2-CONH2-cPent) = NC(=O)[C@H]1CCC[C@@H]1N*; X1 = O=C([C@H]1CCC[C@@H]1N[*:1])[*:2]; X2 = O=C([C@H]1CNC[C@@H]1N[*:1])[*:2]

How the values were obtained:
[1] = target: T1, Parathyroid hormone/parathyroid hormone-related peptide receptor (Homo sapiens) (UniProt Q03431); experiment: Displacement of [125I]-PTH(1 to 34 residues) from R0 state of human PTHR1 expressed in African green monkey COS7 cell membranes incubated for >1 hr in presence of GTPgammaS by gamma radiation method
T1 sequence (whole entry): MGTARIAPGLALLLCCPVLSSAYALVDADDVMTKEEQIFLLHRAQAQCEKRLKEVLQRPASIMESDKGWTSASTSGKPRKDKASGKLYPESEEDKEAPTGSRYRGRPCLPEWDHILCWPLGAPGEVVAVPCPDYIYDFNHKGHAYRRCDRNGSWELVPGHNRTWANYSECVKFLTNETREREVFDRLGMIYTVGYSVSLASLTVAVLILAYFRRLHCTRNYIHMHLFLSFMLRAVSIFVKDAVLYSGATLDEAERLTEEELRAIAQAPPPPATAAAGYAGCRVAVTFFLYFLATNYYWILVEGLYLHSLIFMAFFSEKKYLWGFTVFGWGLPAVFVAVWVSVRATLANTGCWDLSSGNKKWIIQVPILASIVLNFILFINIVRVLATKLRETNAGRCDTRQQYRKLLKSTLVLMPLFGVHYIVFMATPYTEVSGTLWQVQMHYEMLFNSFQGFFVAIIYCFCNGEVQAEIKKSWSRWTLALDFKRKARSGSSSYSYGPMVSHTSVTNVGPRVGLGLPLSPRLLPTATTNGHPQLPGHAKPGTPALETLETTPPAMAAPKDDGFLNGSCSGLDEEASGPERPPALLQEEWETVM

Mus musculus [2] = experiment: In vivo induction of excessive bloodstream calcium concentration in CD1 mouse at 20 nmol/kg, sc after 2 hrs by Ca2+/pH analyzer; format: organism-based
In short: (§1)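 Female CD1 mice (9−12 weeks), n = 5, given 20 nmol/kg subcutaneously in 10 mM citrate/150 mM NaCl/0.05% Tween-80, pH 5.0. Tail vein blood taken before and at times after dosing. Ca2+ measured by Ca2+/pH analyzer. One-way ANOVA with Dunnett's test vs vehicle. Mean ± SEM.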

[3] = Drug metabolism in Sprague-Dawley rat kidney homogenates assessed as protease mediated-drug degradation at 12 uM up to 5 mins by MALDI-TOF-MS analysis; format: ADME, tissue-based; settings: tissue homogenate
In short: (§2)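 Perfused female Sprague-Dawley kidney homogenate in 50 mM Tris-HCl pH 7.4, diluted to 2.5 mg protein/mL. Peptide spiked at 50 μg/mL (~12 μM) and incubated at 37 °C. Timed samples quenched with equal volume 1% TFA, centrifuged, dried, reconstituted in 0.1% formic acid, mixed with DHB matrix. Fragments identified by MALDI-TOF MS.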

[4] = target: T1, Parathyroid hormone/parathyroid hormone-related peptide receptor (Homo sapiens); experiment: Agonist activity at human PTH1 receptor expressed in human GP2.3 cells assessed as induction of cAMP at 0.1 to 100 nM preincubated with SGF for 5 secs followed by compound transfer to GP2.3 cells by luciferase reporter gene assay; format: functional, cell-based
In short: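 Quenched at set times with 10× PBS, diluted into CO2-independent medium, serially 1:10, then added to confluent GP2.3 cells (HEK293, hPTHR1 plus Glosensor cAMP reporter) preloaded 30 min with 0.5 mM D-luciferin. Final 100–0.1 nM. Luminescence read; two technical replicates; variable-slope sigmoidal fit.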

[5] = Half life in Sprague-Dawley rat kidney homogenates at 12 uM by HPLC-MS analysis; format: ADME, tissue-based
In short: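 Kidney homogenate (2.5 mg protein/mL, pH 7.4 Tris) spiked with peptide at 50 μg/mL (~12 μM), 37 °C, sampled 0−120 min. […] C18 UHPLC–Orbitrap MS quantified via y32 ion area ratio against calibration standards. Exponential decay fit, mean ± SD of two replicates.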

[6] = Drug metabolism in Sprague-Dawley rat kidney homogenates assessed as protease-mediated metabolite formation at 12 uM after 5 mins by MALDI-TOF-MS analysis; format: ADME, tissue-based; settings: tissue homogenate; in short: as §2
[7] = Drug metabolism in Sprague-Dawley rat kidney homogenates assessed as protease mediated-drug degradation at 12 uM up to 15 mins by MALDI-TOF-MS analysis; format: ADME, tissue-based; settings: tissue homogenate; in short: as §2
[8] = target: T1, Parathyroid hormone/parathyroid hormone-related peptide receptor (Homo sapiens); experiment: Agonist activity at human PTH1 receptor expressed in human GP2.3 cells assessed as induction of cAMP at 0.1 to 100 nM preincubated with protease activity quenched SIF followed by compound transfer to GP2.3 cells by luciferase reporter gene assay; format: functional, cell-based
In short: (§3)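 Control samples: simulated gastric fluid neutralized with 10× PBS, or intestinal fluid mixed with acetonitrile/TFA quench solution, before adding peptide. Gastric controls held up to 4 h. Then diluted and tested on luciferin-loaded GP2.3 cells at 100−0.1 nM final, alongside freshly prepared peptide.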

[9] = Stability in simulated gastric fluid assessed as pig pepsin-mediated proteolysis at 40 uM after 5 secs by RP-HPLC analysis; format: ADME, Sus scrofa; settings: isolated protein, 5 s
In short: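 Proteolysis quenched by transfer into 10× PBS, pH 7.4, giving 40 μM peptide. Analysed by analytical C18 RP-HPLC, 10–60% acetonitrile/0.1% TFA over 50 min. Intact peptide quantified by integrating its peak. Duplicate reactions run concurrently, standard deviation.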

[10] = target: T1, Parathyroid hormone/parathyroid hormone-related peptide receptor (Homo sapiens); experiment: Agonist activity at extracellular domain truncate human PTH1 receptor expressed in GD5 cells assessed as induction of cAMP after 12 to 20 mins by luciferase reporter gene assay; format: functional, cell-based
In short: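 HEK293-derived lines stably expressing Glosensor cAMP reporter plus full-length human PTHR1 (GP2.3) or ECD-truncated PTHR1 (GD5). Confluent monolayers preincubated at room temperature in CO2-independent medium with 0.5 mM D-luciferin until baseline stable (30 min), then varied agonist concentrations added. Maximal luminescence (12−20 min) used for sigmoidal variable-slope fits.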

[11] = target: T1, Parathyroid hormone/parathyroid hormone-related peptide receptor (Homo sapiens); experiment: Agonist activity at human PTH1 receptor expressed in human GP2.3 cells assessed as induction of cAMP at 0.1 to 100 nM preincubated with protease activity quenched SGF up to 4 hrs followed by compound transfer to GP2.3 cells by luciferase reporter gene assay; format: functional, cell-based; in short: as §3
[12] = target: T1, Parathyroid hormone/parathyroid hormone-related peptide receptor (Homo sapiens); experiment: Agonist activity at human PTH1 receptor expressed in human GP2.3 cells assessed as induction of cAMP at 0.1 to 100 nM preincubated with SIF for 10 mins followed by compound transfer to GP2.3 cells by luciferase reporter gene assay; format: functional, cell-based
In short: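 Simulated intestinal fluid containing pancreatin, pH 6.8, prepared fresh and kept at 37 °C. Peptide incubated in it as for gastric fluid. Quenched 1:1 with 50% acetonitrile/1% TFA. Quenched samples serially diluted in CO2-independent medium and applied to luciferin-preloaded GP2.3 cells at 100−0.1 nM final. Luminescence read. Two technical replicates.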

Blood = experiment: Drug level in CD1 mouse blood at 20 nmol/kg, sc measured up to 2 hrs; format: ADME, organism-based; settings: in vivo
In short: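 Female CD1 mice, n = 5, 20 nmol/kg subcutaneously in citrate/NaCl/Tween-80 vehicle, pH 5.0. 2 μL serum from timed bleeds, mixed with CO2-independent medium, added to GP2.3 cells. Luminescence converted to peptide concentration via a standard curve.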

[13] = target: T1, Parathyroid hormone/parathyroid hormone-related peptide receptor (Homo sapiens); experiment: Agonist activity at human PTH1 receptor expressed in human GP2.3 cells assessed as induction of cAMP after 12 to 20 mins by luciferase reporter gene assay relative to PTH(1 to 34 residues)-NH2; format: functional, cell-based
Mus musculus [14] = experiment: In vivo induction of excessive bloodstream calcium concentration in CD1 mouse at 20 nmol/kg, sc up to 2 hrs by Ca2+/pH analyzer; format: organism-based; in short: as §1

Row | inhibition [1] | Drug metabolism [3] | Activity [4] | half-life at 12 µM [5] [min] | Drug metabolism [6] | Drug metabolism [7] | Activity [8] | Stability [9] | Activity [10] | Activity [11] | Activity [12] | Drug uptake (Blood) | fold change (FC) [13] | Structure (SMILES) | Activity (Mus musculus [2]) | Activity (Mus musculus [14])
1 | Active | Metabolite_Detected | inactive | 1.9 | Metabolite_Detected | Metabolite_Detected | Active | Unstable | Active | Active | inactive | – | – | CC[C@H](C)[C@H](NC(=O)[C@H](CCC(=O)O)NC(=O)[C@H](CO)NC(=O)[C@@H](NC(=O)[C@@H](N)CO)C(C)C)C(=O)N[C@@H](CCC(N)=O)C(=O)N[C@@H](CC(C)C)C(=O)N[C@@H](CCSC)C(=O)N[C@@H](Cc1cnc[nH]1)C(=O)N[C@@H](CC(N)=O)C(=O)N[C@@H](CC(C)C)C(=O)NCC(=O)N[C@@H](CCCCN)C(=O)N[C@@H](Cc1cnc[nH]1)C(=O)N[C@@H](CC(C)C)C(=O)N[C@@H](CC(N)=O)C(=O)N[C@@H](CO)C(=O)N[C@@H](CCSC)C(=O)N[C@@H](CCC(=O)O)C(=O)N[C@@H](CCCNC(=N)N)C(=O)N[C@H](C(=O)N[C@@H](CCC(=O)O)C(=O)N[C@@H](Cc1c[nH]c2ccccc12)C(=O)N[C@@H](CC(C)C)C(=O)N[C@@H](CCCNC(=N)N)C(=O)N[C@@H](CCCCN)C(=O)N[C@@H](CCCCN)C(=O)N[C@@H](CC(C)C)C(=O)N[C@@H](CCC(N)=O)C(=O)N[C@@H](CC(=O)O)C(=O)N[C@H](C(=O)N[C@@H](Cc1cnc[nH]1)C(=O)N[C@@H](CC(N)=O)C(=O)N[C@@H](Cc1ccccc1)C(N)=O)C(C)C)C(C)C | Non-Toxic | –
2 | Active | – | – | – | – | – | – | – | – | – | – | Active | 3.2 | CC[C@H](C)[C@H](NC(=O)[C@H](CCC(=O)O)NC(=O)[C@H](CO)NC(=O)[C@@H](NC(=O)[C@@H](N)CO)C(C)C)C(=O)N[C@@H](CCC(N)=O)C(=O)N[C@@H](CC(C)C)C(=O)N[C@@H](CCSC)C(=O)N[C@@H](Cc1cnc[nH]1)C(=O)N[C@@H](CC(N)=O)C(=O)N[C@@H](CC(C)C)C(=O)NCC(=O)N[C@@H](CCCCN)C(=O)N[C@H]1CCC[C@@H]1C(=O)N[C@@H](CC(C)C)C(=O)N[C@@H](CC(N)=O)C(=O)N[C@@H](CO)C(=O)N[C@H]1CCC[C@@H]1C(=O)N[C@@H](CCC(=O)O)C(=O)N[C@@H](CCCNC(=N)N)C(=O)N[C@H](C(=O)N[C@H]1CNC[C@@H]1C(=O)N[C@@H](Cc1c[nH]c2ccccc12)C(=O)N[C@@H](CC(C)C)C(=O)N[C@@H](CCCNC(=N)N)C(=O)N[C@H]1CNC[C@@H]1C(=O)N[C@@H](CCCCN)C(=O)N[C@@H](CC(C)C)C(=O)N[C@@H](CCC(N)=O)C(=O)N[C@H]1CCC[C@@H]1C(=O)N[C@H](C(=O)N[C@@H](Cc1cnc[nH]1)C(=O)N[C@@H](CC(N)=O)C(=O)N[C@H]1CCC[C@@H]1C(N)=O)C(C)C)C(C)C (H-SVSEIQLMHNLGK[X1]LNS[X1]ERV[X2]WLR[X2]KLQ[X1]VHN-{NH(1S,2S-2-CONH2-cPent)}) | Non-Toxic | Toxic
